Compound activity as filed in PubChem BioAssay.
A selection: hits, their analogues and other compounds. The true share with any hit is near 2.3%.
STAT3 activator = STAT3 signaling activation; U3A cells, IL-6 STAT3-luciferase reporter, luminescence; 100% = signal with IL-6 EC80 alone; activation (% of control), % at 5.6 µM; actives 0.91% (n = 190,000);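 active = activation above the screen-wide mean of compound activation plus 3 SD, cut at about 130% in these data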;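 note: 0% = background luminescence of wells with medium and substrate only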
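Test system: STAT3-luciferase reporter U3A cells; Detection: reporter luminescence signal; Times: 1 h compound pre-exposure, 6 h IL-6 stimulation, 37 °C; Benchmarks: IL-6-only high control; Also added: IL-6 stimulus at 33 ng/mL final.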
HSP90 refold inh = blocks HSP90-mediated luciferase refolding in reticulocyte lysate; Rabbit reticulocyte lysate, luciferase refolding luminescence, 3 h; inhibition, % at 5.6 µM; actives 0.91% (n = 290,000); AID 1789;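 active = inhibition above the screen-wide mean plus 3 SD, computed separately per campaign, cut at about 16% in these data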;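 note: 0% = DMSO wells and 100% = 60 µM geldanamycin wells; inhibitors lower the luminescence because luciferase stays unfolded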
TRAIL sens C8 = caspase-8 TRAIL sensitization. NB7+C8 cells + TRAIL, ATPlite viability luminescence. inhibition (viability loss, TRAIL sensitization), % at 10 µM. actives 1% (n = 360,000);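 active = compounds causing at least 50% loss of cell viability in the single-dose screen, relative to plate controls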
STAT1 blocker = inhibitors of IFN-gamma induced STAT1 signaling | NIH 3T3 STAT1-luciferase reporter, luminescence | inhibition, % at 5.5 µM | actives 0.35% (n = 200,000) | AID 920;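 active = inhibition above a set limit, the mean inhibition across all tested compounds plus 3 SD, cut at about 34% in these data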;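 note: 0% = IFN-gamma with DMSO and 100% = IFN-gamma with 300 µM nifuroxazide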
PPC-1+TRAIL kill = PPC-1 cancer cell killing with TRAIL present. actives 0.41% (n = 220,000). cell killing (% activity), % at 4 µM or 5 µM. PPC-1 cells + TRAIL, ATPLite viability luminescence;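 active = cell killing above 50% in the first pass at 4 µM, then a duplicate retest at 5 µM averaging 50% or more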;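 note: plate controls were cells with TRAIL plus DMSO for no effect and medium-only wells lacking cells for full effect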
STAT3 inh-1 = inhibitors of IL-6 induced STAT3 signaling; U3A cells, IL-6 STAT3-luciferase reporter, luminescence; host cell line lacks STAT1; inhibition, % at 5.5 µM; actives 0.89% (n = 190,000); AID 862;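 active = inhibition above the mean inhibition across all screened compounds plus 3 SD, cut at about 44% in these data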;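 note: 0% = DMSO only wells and 100% = 100 µM nifuroxazide control wells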
STAT3 inh-2 = confirmation of STAT3 signaling inhibitors; U3A cells, IL-6 STAT3 luciferase reporter, luminescence; cell line lacks STAT1; inhibition, % at 5.7 µM; actives 45% (n = 1,200); shares compounds with STAT3 inh-1;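 active = inhibition above the hit cutoff computed for the primary STAT3 screen, cut at about 44% in these data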;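 note: 0% = IL-6 plus DMSO and 100% = IL-6 plus nifuroxazide control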
NFkB inh 2 = counter-screen for STAT3 inhibitors: NF-kappaB inhibition; AID 1308; inhibition, % at 5.7 µM; HEK293T NF-kB luciferase reporter, TNF-alpha induced; shares compounds with STAT3 inh-1; actives 36% (n = 1,200);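 active = inhibition above the mean of solvent-only control wells plus 3 SD, cutoff set per campaign, cut at about 13% in these data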;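 note: 0% = TNF-alpha with DMSO and 100% = TNF-alpha with MG high control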
STAT1 inh 2 = counter-screen for STAT3 inhibitors: STAT1 inhibition; shares compounds with STAT3 inh-1; NIH 3T3 STAT1-luciferase reporter, IFN-gamma induced, luminescence; inhibition, % at 5.7 µM; actives 27% (n = 1,200);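 active = inhibition above the mean plus 3 SD of solvent-only control wells, limit set per screening run, cut at about 16% in these data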;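 note: 0% = DMSO with IFN-gamma and 100% = nifuroxazide control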
* marks the source's active call; other numbers are inactive results; x = no result given.

SMILES	STAT3 activator	HSP90 refold inh	TRAIL sens C8	STAT1 blocker	PPC-1+TRAIL kill	STAT3 inh-1	STAT3 inh-2	NFkB inh 2	STAT1 inh 2
Cc1ccc2oc3ccccc3c(=O)c2c1	x	x	13	x	x	x	x	x	x
COc1cc(SC)ccc1C(=O)Nc1c(C)cccc1C	97	-2	22	-6	6	9	x	x	x
CC(=O)c1ccc(N=Nc2ccc(C)cc2)cc1	33	15	47	31	44	82*	44*	-10	-96
Cc1cccc(-c2nc3cc(NC(=O)C4CCCO4)ccc3o2)c1 (stereo not given)	42	5	63*	-34	56*	72*	46*	-5	-76
O=C(Nc1ccc(N2CCCC2)cc1)c1cccc(F)c1	63	6	12	-23	23	48*	-3	-24	-140
COc1cccc(CN(C)C(=O)C23CC4CC(CC(C4)C2)C3)c1	x	0	-14	x	x	x	x	x	x
COc1ccc(C(=O)N[C@H](C(=O)Nc2nc3ccccc3[nH]2)C(C)C)cc1	125	5	28	-30	14	-20	x	x	x
Cc1cc(/C=C2/SC(=S)N(c3cccc(C(F)(F)F)c3)C2=O)c(C)n1-c1cccnc1	34	-3	19	28	x	78*	84*	33*	31*
O=C(CSc1nn(-c2ccccc2)c(=S)s1)NC1CCS(=O)(=O)C1 (stereo not given)	100	3	-3	8	38	-2	x	x	x
O=C(Nc1ccncc1)c1ccc(-c2ccccc2)cc1	31	-2	51*	15	4	82*	77*	5	7
COC(=O)C(C)N(C#N)c1nc(C)cc(C)n1 (stereo not given)	98	1	0	9	24	10	x	x	x
O=C(N/N=C/c1ccc2cccnc2c1)c1ccco1	58	14	61*	0	34	55*	20	-18	-63
O=C(CC(Nc1ccccc1)C(=O)O)c1ccccc1 (stereo not given)	x	x	34	x	19	x	x	x	x
CCOc1ccc(C(=O)Nn2cnnc2)cc1	103	-1	2	0	18	3	x	x	x
CCOC(=O)c1c(C)[nH]c(C2=NNC(=Nc3ccc(OCC)cc3)SC2)c1C	51	6	-9	29	19	60*	10	-9	-8
CN1/C(=C\C(=O)C[n+]2ccc(C(=O)c3ccccc3)cc2)C(C)(C)c2ccccc21	57	5	55*	-2	21	56*	61*	-11	-1
COc1ccc(CNC(=O)c2cc3c(C)nc4ccccc4c3o2)c(OC)c1	39	0	27	30	0	79*	60*	15*	20*
CSc1ccc(NC(=O)N2CCN(c3nc4ccccc4s3)CC2)cc1	64	0	18	10	27	46*	46*	5	10
Cc1cc(CC(C)C)n(-c2nc3ccccc3c(=O)n2OCC(=O)N(C)C)n1	106	9	23	-19	-1	2	x	x	x
Cc1cc(C)n(-c2ccc(C(=O)Nc3cccc(S(=O)(=O)N4CCCC4)c3)cc2)n1	66	0	18	23	19	44*	39	4	9
c1ccc(Nc2ccccc2Nc2ccccn2)nc1	104	5	-22	4	26	-2	x	x	x
CC(C)NC(=O)c1ccc(COCC(F)(F)F)cc1	102	4	-3	-4	5	-6	x	x	x
CCOc1ccc(Cn2nnc(C(=O)Nc3cc(OC)cc(OC)c3)c2N)cc1	95	-2	-10	6	-20	14	x	x	x
CCOC(=O)c1oc2ccccc2c1COC(=O)CNC(=O)c1ccccc1F	x	x	-4	x	x	x	x	x	x
CC1(C(=O)N2CCN(c3ccccc3)CC2)CC1(Cl)Cl (stereo not given)	100	-2	2	-18	7	5	x	x	x
SMILES	STAT3 activator	HSP90 refold inh	TRAIL sens C8	STAT1 blocker	PPC-1+TRAIL kill	STAT3 inh-1	STAT3 inh-2	NFkB inh 2	STAT1 inh 2
O=C(Nc1ccc2c(c1)OCO2)C1CC(c2cccc(Br)c2)=NO1 (stereo not given)	x	-1	6	x	x	x	x	x	x
O=C(c1ccc2c(=O)n(-c3ccccc3)c(=S)[nH]c2c1)N1CCCCC1	63	-2	9	26	10	47*	51*	14*	25*
CCOC(=O)c1sc(NC(=O)CNCc2ccccn2)c(C(=O)OCC)c1C	x	0	15	x	19	x	x	x	x
Clc1cccc(Cl)c1C1Nc2cccc3cccc(c23)N1	x	5	0	x	x	x	x	x	x
CCC(=O)c1ccc(OCc2ccc(C#N)cc2)cc1	99	-4	7	-18	-16	7	x	x	x
COc1ccc(/C=C/C(=O)NCC(=O)N/N=C(/C)c2ccco2)cc1	x	-3	8	x	x	x	x	x	x
O=C(/C(=C/c1ccc(Cl)cc1)c1nc2ccccc2[nH]1)c1cccs1	97	3	47	15	16	3	x	x	x
COc1ccc(/C=C/c2cc(-c3ccc(C)cc3)o[n+]2C)cc1	68	3	74*	24	42	44*	20	12	20*
CCOc1ccc(NC(=O)c2cnsn2)cc1	60	15	29	-24	-7	49*	14	-26	-46
CC1CCC2C(=O)N(c3ccccc3OC(=O)c3ccccc3)C(=O)C2C1 (stereo not given)	65	-2	10	5	13	44*	45*	2	3
CC(C)c1ccc(/C=C/C(=O)NC2=NCCS2)cc1	43	1	x	6	39	68*	31	-23	-92
O=C(Nc1cccc(Br)c1)c1ccc(Cl)c(S(=O)(=O)N2CCOCC2)c1	40	-1	38	12	30	73*	66*	15*	13
Cn1c(N/N=C/c2cc3ccccc3nc2Cl)nc2ccccc21	56	3	88*	-1	2	53*	28	25*	10
COc1cccc(OC)c1C(=O)NNC(=O)c1cccc(COc2ccc3c(c2)CCC3)c1	55	10	10	26	18	53*	35	23*	21*
N#CC(C(=O)O)=C1CCCC1	98	3	0	-2	0	4	x	x	x
CCOC(=O)c1[nH]c2cc3c(cc2c1NC(=O)CN1CC(C)CC(C)C1)OCO3 (stereo not given)	112	-4	4	-1	4	-11	x	x	x
O=C(Nc1nc(-c2ccc3c(c2)OCCO3)cs1)c1ccc(S(=O)(=O)N2CCCCC2)cc1	67	5	21	8	2	45*	62*	18*	0
CNC(=S)N/N=C/c1c(C(=O)OC)cnn1-c1ccc(F)cc1F	x	-3	0	x	2	x	x	x	x
Cc1ccc(C(=O)/C=C\C(=O)c2ccc(C)cc2)cc1	95	4	-13	8	24	8	x	x	x
